For data set [1], the system named is H69 cholangiocyte cell line (Homo sapiens). Put plainly: Induction of human H69 cell growth at 400 nM after 5 to 6 days by real time cell proliferation assay relative to control.
The test system of another data set is Mus musculus. Put plainly: Wound healing activity in BALB/c mouse assessed as biopsy punch-induced wound closure at 56 pmol administered topically daily as 1.5% methyl cellulose gel for 4 days measured on day 4 post last dose relative to control. The format is functional. In a few lines: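 Female BALB/c mice, 11−12 weeks, 19−23 g, groups of 4−5. Under ip xylazine 16 mg/kg and ketamine 80 mg/kg, a 5 mm biopsy punch made a skin-deep scalp wound (~0.2 cm2). Betadine was applied first. Then 56 pmol in 50 μL 1.5% methylcellulose gel was applied daily, days 0−4. Healing at day 4 expressed relative to PBS vehicle.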

Data set [2] concerns NCI-H69. Put plainly: Induction of human H69 cell growth at 32 nM after 5 to 6 days by real time cell proliferation assay relative to control. The format is functional. In a few lines: (§1)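 H69 SV40-transformed human cholangiocytes, seeded 1500 cells/well in complete media and grown overnight, then washed with PBS and held ≥6 h in low-nutrient medium (0.5% FCS, 1/20 growth factors). Single treatment added at 10× stock. Impedance cell index read hourly for 5−6 days and normalized to pre-treatment. Proliferation ratio taken at day 4 versus control (tropomyosin-derived 20-residue peptide for peptides; thioredoxin for recombinant protein). Two-Way ANOVA with Dunnett's correction.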

For data set [3], the system named is NCI-H69. Put plainly: Induction of human H69 cell growth up to 2 uM after 5 to 6 days by real time cell proliferation assay. The format is functional, cell-based. In a few lines: as §1
In data set [4] the test system is NCI-H69. Nature of the data set: Induction of human H69 cell growth at 2 uM after 5 to 6 days by real time cell proliferation assay relative to control. The data set is classed as functional. Put shortly:
as §1

Data set [5] has as its system NCI-H69. Nature of the data set: Induction of human H69 cell growth at 400 nM after 5 to 6 days by real time cell proliferation assay relative to control. The format is functional. In a few lines: as §1
The subject of data set [6] is NCI-H69. Put plainly: Cytotoxicity against human H69 cells up to 2 uM after 5 to 6 days by real time cell proliferation assay. The format is cell-based.

Active and inactive are the calls of the source. No cut-off for these calls is given here. Positions of bridges follow the written chain, without caps; N, C: chain ends. Residues, ends and D or L forms follow the SMILES beside them.

Regarding `CSCC[C@H](NC(=O)[C@@H]1CCCN1C(=O)[C@H](C)NC(=O)[C@@H]1CSSC[C@@H]2NC(=O)[C@H]([C@@H](C)O)NC(=O)[C@H](Cc3ccc(O)cc3)NC(=O)[C@H](C(C)C)NC(=O)[C@@H]3CCCN3C(=O)[C@H](CC(=O)O)NC(=O)[C@@H]3CCCN3C(=O)[C@@H](NC(=O)[C@H](CO)NC(=O)[C@@H]3CCCN3C(=O)[C@H](CO)NC(=O)[C@@H](N)CCCNC(=N)N)CSSC[C@H](NC(=O)[C@H]([C@@H](C)O)NC(=O)[C@H](CCC(N)=O)NC(=O)CNC(=O)[C@@H]3CCCN3C(=O)[C@H](CCCNC(=N)N)NC2=O)C(=O)N[C@@H](C)C(=O)N[C@@H](CCCNC(=N)N)C(=O)NCC(=O)N[C@@H](CC(C)C)C(=O)N[C@@H](Cc2cnc[nH]2)C(=O)NCC(=O)N[C@@H](Cc2ccc(O)cc2)C(=O)NCC(=O)N1)C(=O)N[C@@H](CC(=O)O)C(=O)O` (H-RSPSCPDPVYTCRPGQTCARGLHGYGCAPMD-OH; disulfide 5-18, 12-27), in data set [1], the outcome was inactive. Moreover, the Activity in the data set on Mus musculus is on record as 26 - 41%.

Compound `CC[C@H](C)[C@H](NC(=O)[C@@H](N)C(C)C)C(=O)N[C@@H](Cc1cnc[nH]1)C(=O)N[C@H]1CSSC[C@@H]2NC(=O)[C@H]([C@@H](C)O)NC(=O)[C@H]([C@@H](C)O)NC(=O)CNC(=O)[C@H](CC(=O)O)NC(=O)[C@@H]3CCCN3C(=O)[C@H](CSSC[C@@H](C(=O)N[C@@H](C)C(=O)N3CCC[C@H]3C(=O)N[C@@H](Cc3ccccc3)C(=O)N[C@@H](CO)C(=O)O)NC(=O)[C@H](Cc3ccc(O)cc3)NC(=O)[C@H](Cc3c[nH]c4ccccc34)NC(=O)[C@H](C(C)C)NC(=O)CNC(=O)[C@H](Cc3ccc(O)cc3)NC(=O)[C@@H]3CCCN3C(=O)[C@H](CO)NC(=O)[C@H](CC(C)C)NC(=O)[C@H](C)NC2=O)NC(=O)[C@H]([C@@H](C)CC)NC(=O)[C@H]([C@@H](C)O)NC(=O)[C@H](C)NC(=O)[C@H](C)NC(=O)[C@H](CC(=O)O)NC1=O` (H-VIHCDAATICPDGTTCALSPYGVWYCAPFS-OH; disulfide 4-16, 10-26) yielded an Activity in the data set on NCI-H69 [2] of 9%. The result in the data set with NCI-H69 [3] was inactive.

For the compound `CC[C@H](C)[C@H](NC(=O)[C@@H]1CCCN1C(=O)[C@H](CCC(N)=O)NC(=O)[C@H](CC(C)C)NC(=O)[C@@H](NC(=O)[C@H](CC(=O)O)NC(=O)[C@@H](N)CCSC)[C@@H](C)O)C(=O)N[C@@H](CCCNC(=N)N)C(=O)N[C@@H](CO)C(=O)N1CCC[C@H]1C(=O)N[C@@H](CO)C(=O)N[C@H]1CSSC[C@@H]2NC(=O)[C@H]([C@@H](C)O)NC(=O)[C@H](CCC(N)=O)NC(=O)CNC(=O)[C@@H]3CCCN3C(=O)[C@H](CCCNC(=N)N)NC(=O)[C@H](CSSC[C@@H](C(=O)N[C@@H](C)C(=O)O)NC(=O)CNC(=O)[C@H](Cc3ccc(O)cc3)NC(=O)CNC(=O)[C@H](Cc3cnc[nH]3)NC(=O)[C@H](CC(C)C)NC(=O)CNC(=O)[C@H](CCCNC(=N)N)NC(=O)[C@H](C)NC2=O)NC(=O)[C@H]([C@@H](C)O)NC(=O)[C@H](Cc2ccc(O)cc2)NC(=O)[C@H](C(C)C)NC(=O)[C@@H]2CCCN2C(=O)[C@H](CC(=O)O)NC(=O)[C@@H]2CCCN2C1=O` (H-MDTLQPIRSPSCPDPVYTCRPGQTCARGLHGYGCA-OH; disulfide 12-25, 19-34), the Activity is on record as 14 - 25% in the data set on NCI-H69 [4], 37 - 41% in the data set on Mus musculus, 9% with NCI-H69 [5] and “Non-Toxic” with NCI-H69 [6].

Regarding `CC(C)C[C@@H]1NC(=O)CNC(=O)[C@H](CCCNC(=N)N)NC(=O)[C@H](C)NC(=O)[C@@H]2CSSC[C@H](N)C(=O)N3CCC[C@H]3C(=O)N[C@@H](CC(=O)O)C(=O)N3CCC[C@H]3C(=O)N[C@@H](C(C)C)C(=O)N[C@@H](Cc3ccc(O)cc3)C(=O)N[C@@H]([C@@H](C)O)C(=O)N[C@@H](CSSC[C@@H](C(=O)O)NC(=O)CNC(=O)[C@H](Cc3ccc(O)cc3)NC(=O)CNC(=O)[C@H](Cc3cnc[nH]3)NC1=O)C(=O)N[C@@H](CCCNC(=N)N)C(=O)N1CCC[C@H]1C(=O)NCC(=O)N[C@@H](CCC(N)=O)C(=O)N[C@@H]([C@@H](C)O)C(=O)N2` (H-CPDPVYTCRPGQTCARGLHGYGC-OH; disulfide 1-14, 8-23), the result in data set [1] was inactive. In addition, the Activity with NCI-H69 [4] was 14 - 25%; in the data set on Mus musculus, 37 - 41%; in the data set with NCI-H69 [6], “Non-Toxic”.

For the origin of these results see ChEMBL document CHEMBL4049448, “Development of a Potent Wound Healing Agent Based on the Liver Fluke Granulin Structural Fold” (J Med Chem, 2017).
